Data set [1] has as its target T1, Prostaglandin G/H synthase 2 (Homo sapiens) (UniProt P35354).
T1 sequence (whole entry): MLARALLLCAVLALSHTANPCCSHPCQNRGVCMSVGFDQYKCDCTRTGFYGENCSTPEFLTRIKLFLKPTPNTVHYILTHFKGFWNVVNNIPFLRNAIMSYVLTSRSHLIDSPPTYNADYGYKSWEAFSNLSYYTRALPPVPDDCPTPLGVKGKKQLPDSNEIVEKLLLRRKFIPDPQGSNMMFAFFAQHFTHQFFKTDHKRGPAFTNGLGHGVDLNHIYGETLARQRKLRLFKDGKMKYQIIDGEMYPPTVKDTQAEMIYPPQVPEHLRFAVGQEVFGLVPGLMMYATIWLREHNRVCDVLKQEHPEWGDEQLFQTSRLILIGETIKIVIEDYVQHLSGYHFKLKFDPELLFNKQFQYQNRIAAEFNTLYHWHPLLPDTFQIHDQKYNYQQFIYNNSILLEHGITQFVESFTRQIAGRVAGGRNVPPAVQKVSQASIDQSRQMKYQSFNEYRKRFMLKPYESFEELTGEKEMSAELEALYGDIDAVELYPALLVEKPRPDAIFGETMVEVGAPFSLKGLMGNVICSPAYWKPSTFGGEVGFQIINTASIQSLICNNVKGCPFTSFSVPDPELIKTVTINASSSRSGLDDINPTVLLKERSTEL
Description: Inhibition of human COX2 using arachidonic acid as substrate assessed as formation of TMPD at 50 uM incubated for 5 mins prior to substrate addition measured after 5 mins by spectrophotometry. The essentials:
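Human recombinant COX-2 (1:1000) in 0.1 M Tris pH 8.0 with hematin, pre-incubated 5 min at room temperature with 50 μM compound. TMPD and arachidonic acid then added and incubated 5 min at room temperature. Oxidized TMPD read at 550 nm. Controls: DMSO (100%) and no arachidonic acid. Triplicate, mean ± SD.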

Data set [2] deals with T2, Polyunsaturated fatty acid 5-lipoxygenase (Homo sapiens) (UniProt P09917).
T2 sequence (whole entry): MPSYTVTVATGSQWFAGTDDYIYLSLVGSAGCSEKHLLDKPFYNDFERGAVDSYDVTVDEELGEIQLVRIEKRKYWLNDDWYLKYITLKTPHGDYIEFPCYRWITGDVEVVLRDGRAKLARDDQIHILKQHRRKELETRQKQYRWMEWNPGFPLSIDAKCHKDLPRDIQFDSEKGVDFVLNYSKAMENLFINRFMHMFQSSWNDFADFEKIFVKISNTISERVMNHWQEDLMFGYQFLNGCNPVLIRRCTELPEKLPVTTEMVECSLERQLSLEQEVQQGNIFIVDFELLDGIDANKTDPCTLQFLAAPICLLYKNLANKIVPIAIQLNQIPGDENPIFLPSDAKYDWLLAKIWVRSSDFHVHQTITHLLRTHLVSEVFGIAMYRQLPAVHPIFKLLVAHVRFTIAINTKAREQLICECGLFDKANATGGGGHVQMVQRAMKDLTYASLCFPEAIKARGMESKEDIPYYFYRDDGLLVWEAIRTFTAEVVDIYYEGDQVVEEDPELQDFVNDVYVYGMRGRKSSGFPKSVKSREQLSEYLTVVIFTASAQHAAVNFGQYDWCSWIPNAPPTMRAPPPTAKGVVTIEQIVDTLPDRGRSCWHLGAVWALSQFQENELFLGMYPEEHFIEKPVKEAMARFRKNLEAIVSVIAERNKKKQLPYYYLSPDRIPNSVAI
Description: Inhibition of human 5-LOX using lionleic acid as substrate assessed as formation of 13-HPOD at 50 uM incubated for 10 mins prior to substrate addition measured after 10 secs by UV absorbance assay. The gist of the method:
(§1)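 Recombinant human 5-LOX (1:4000 dilution) in 50 mM Tris pH 7.5 with 2 mM EDTA, 2 mM CaCl2 and ATP, pre-incubated 10 min at room temperature with 50 μM compound (DMSO stock diluted in buffer). Linoleic acid (100 μM final) then added. Conjugated-diene HPOD formation read at 234 nm over 20 min, starting after 10 s mixing. Activity given relative to DMSO control (100%) and no-enzyme blank (0%). Triplicate.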

Data set [3] deals with T2, Polyunsaturated fatty acid 5-lipoxygenase (Homo sapiens). Description: Modulation of human 5-LOX using arachidonic acid as substrate at 50 uM. The gist of the method: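 Human 5-LOX in Tris pH 7.5 buffer with EDTA and CaCl2, pre-incubated 10 min with 50 μM compound. Substrate was arachidonic acid, 100 μM final. Residual activity measured by UV absorbance of conjugated diene product, relative to an uninhibited control.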

Data set [4] shares this target. Nature of the data set: Modulation of human 5-LOX using linoleic acid as substrate at 50 uM. The gist of the method: as §1
Data set [5] addresses T3, Polyunsaturated fatty acid 5-lipoxygenase (Homo sapiens, UniProt P09917).
T3 sequence (P09917 whole entry): T2 sequence (whole entry)
Description: Binding affinity to human 5-LOX using linoleic acid as substrate. The gist of the method:
(§2)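 Human 5-LOX in 50 mM Tris pH 7.5 with 2 mM EDTA and 2 mM CaCl2, pre-incubated 10 min at room temperature with the modulator at fixed 0–50 μM. Linoleic acid was varied 37.5–300 μM with ATP at 100 μM. Initial rates came from the 234 nm diene absorbance, in triplicate. Dissociation constants for free and substrate-bound enzyme were derived by Lineweaver-Burk slope/intercept re-plots.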

A short description of data set [6]: Critical micelle concentration of the compound in 50 mM Tris buffer containing 2 mM EDTA, 2 mM CaCl2 at pH 7.5 at 19 degC. It is filed as ADME. The essentials: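 Surface tension measured across a range of compound concentrations in the 5-LOX assay buffer at room temperature (19 °C) and plotted against log concentration. The CMC was read from this plot.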
Data set [7] concerns the target T3, Polyunsaturated fatty acid 5-lipoxygenase. Nature of the data set: Binding affinity to human 5-LOX-linoleic acid complex. The essentials:
as §2

A short description of data set [8]: Critical micelle concentration of the compound in 50 mM Tris buffer with 2 mM EDTA and 2 mM CaCl2 at pH 7.5 at 19 degC.
Data set [9] addresses T2, Polyunsaturated fatty acid 5-lipoxygenase (Homo sapiens). Nature of the data set: Non-competitive activation of human 5-LOX using linoleic acid as substrate assessed as increase in Vmax (app) at 12.5 to 25 uM by Michaelis-Menten equation analysis in presence of ATP. The essentials:
(§3)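 Human 5-LOX, UV assay at 234 nm as in screening. Initial velocities measured with ATP varied over 12.5–200 μM, linoleic acid fixed at 100 μM, and activator at 0, 12.5 or 25 μM. Vmax(app) and Km(app) obtained from Michaelis-Menten and Lineweaver-Burk plots. Triplicate.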

Data set [10] shares this target. Nature of the data set: Binding affinity to human 5-LOX using linoleic acid as substrate by Lineweaver-Burk plot analysis.
For data set [11] the target is unchanged. Description: Non-essential mixed type activation of human 5-LOX assessed as increase in Vmax (app) at 12.5 to 25 uM by Michaelis-Menten/ Lineweaver-Burk plot analysis in presence of linoleic acid. The essentials: (§4)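 Human 5-LOX, conjugated diene read at 234 nm (ε = 25000 M−1cm−1). ATP fixed at 100 μM, linoleic acid varied over 37.5–300 μM, activator at 0, 12.5 or 25 μM. Km(app) and Vmax(app) taken from Michaelis-Menten and Lineweaver-Burk plots. Triplicate, mean ± SD.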

Data set [12] shares this target. Description: Activation of human 5-LOX using lionleic acid as substrate assessed as formation of 13-HPOD at 50 uM incubated for 10 mins prior to substrate addition measured after 10 secs by UV absorbance assay. The gist of the method: as §1
Data set [13] shares this target. Description: Binding affinity to human 5-LOX-linoleic acid complex by Lineweaver-Burk plot analysis.
Data set [14] shares this target. Nature of the data set: Non-essential mixed type activation of human 5-LOX assessed as decrease in Km (app) at 12.5 to 25 uM by Michaelis-Menten/ Lineweaver-Burk plot analysis in presence of lonoleic acid. The essentials: as §4
The target is the same in data set [15]. Nature of the data set: Activation of human 5-LOX using lionleic acid as substrate assessed as formation of 13-HPOD incubated for 10 mins prior to substrate addition measured after 10 secs by UV absorbance assay. The gist of the method:
as §1

For data set [16] the target is unchanged. Nature of the data set: Non-competitive activation of human 5-LOX using linoleic acid as substrate assessed as increase in Vmax (app) at 12.5 to 25 uM by Lineweaver-Burk plot analysis in presence of ATP. The essentials:
as §3

Data set [17] has the same target. Nature of the data set: Binding affinity to human 5-LOX-linoleic acid complex at <10 uM by Lineweaver-Burk plot analysis relative to human 5-LOX.

Calls of active or inactive are those of the source. The rule behind the calls is not given here.

Usually inhibition stands for the relative decrease from the control value, in per cent. By Ki is commonly meant the dissociation constant of the complex between target and ligand, obtained from inhibition or displacement. Read a high Ki as lower affinity.

Regarding `CCCCCCCc1ccc(CCc2cccc(O)c2C(=O)O)cc1`, the inhibition in [1] is under 50%.
On the same count and under the same terms, as for `CCCCCCCc1ccc(CCc2cc(O)cc(O)c2C(=O)O)cc1`, the figure is under 50%; as for `CCCCCCCOc1cccc(COc2cccc(O)c2C(=O)O)c1`, under 50%; as for `CCCCCCCCCOc1cccc(COc2cccc(O)c2C(=O)O)c1`, under 50%.
As for `Oc1ccccc1-c1nc2ccccc2o1`, in [1], the inhibition was 50%. Besides, the inhibition entry in data set [2] was “inactive”.
For the compound `CCCCCCCCCCCCCCCc1cccc(O)c1C(=O)O`, the inhibition in data set [1] was under 50%. For the same compound, the inhibition entry in data set [2] was “Active”.
Take `CC(C)CCCC(C)CCOc1ccc(COc2cccc(O)c2C(=O)[O-])cc1.[K+]` (configuration not stated): in data set [3], the result was inactive. Besides, the outcome in [4] was Active. For the same compound, the values for the Ki in data set [5] and in data set [7] were 70.3 µM and 140 µM, respectively. Besides, in [6], the CMC stood at 395 µM. The inhibition in data set [1] was under 50%; in data set [2], 50%.
With `CCCCCc1cccc(O)c1C(=O)O`, the inhibition in [1] was under 50%. Moreover, the inhibition result in [2] was “Active”.
Consider `CCCCCCCCCCc1ccc(CCc2cc(O)cc(O)c2C(=O)O)cc1`, for which the inhibition in data set [1] is under 50%.
Take `CCCCCCCOc1ccc(COc2cccc(O)c2C(=O)O)cc1`: the inhibition in data set [1] is under 50%. Besides, the inhibition result in data set [2] is “inactive”.
As to `CCCCCCCCCCCCCCCc1cc(O)cc(O)c1C(=O)O`, in data set [1], the inhibition is under 50%. In addition, the inhibition entry in data set [2] was “Active”.
Compound `CCCCC/C=C\C/C=C\CCCCCCCC(=O)O` [LINOLEIC ACID] gave a CMC in [8] of 185 µM.
`CCCCCCCCCCCCCCOc1cccc(O)c1C(=O)O`: the inhibition in data set [1] was under 50%.
Regarding `CCCCCOc1ccc(COc2cccc(O)c2C(=O)[O-])cc1.[K+]`, in data set [3], the outcome was inactive. Besides, the result in data set [4], in data set [9], in data set [11], in data set [12], in data set [14] and in data set [16] was Active. The Ka in [10] is 8.65 µM; in [13], 380 nM. In addition, the CMC in [6] was 628 µM. In addition, in data set [1], the inhibition was under 50%. The Activity entry in data set [15] was “Dose-dependent effect”. In addition, the fold change (FC) in [17] is 50.
Consider `CCCCCCCCCOc1ccc(COc2cccc(O)c2C(=O)O)cc1`, for which the inhibition in [1] is under 50%. In [2], the inhibition entry is “inactive”.
As to `CCCCCCCCCOc1cccc(O)c1C(=O)O`, the inhibition in data set [1] was under 50%.
Regarding `CCCCCCCCCCc1cccc(O)c1C(=O)O`, the inhibition in [1] was under 50%. Further, in [2], the inhibition entry is “Active”.
